Experimental data as given in ChEMBL document CHEMBL1158565, “Antagonism of 4-substituted 1,4-dihydropyridine-3,5-dicarboxylates toward voltage-dependent L-type Ca2+ channels Ca V 1.3 and Ca V 1.2” (Bioorg Med Chem, 2010).

What was measured:
[1] = Selectivity ratio of antagonist activity at rat Cav1.3 to antagonist activity at rabbit Cav1.2 at 200 nM; assay type: functional
Outline: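 Percent inhibition of Cav1.3 current was divided by that of Cav1.2 at the same concentration. Currents were from whole-cell patch clamp in transiently transfected tsA201 cells: Ba2+ bath, pH 7.4, steps from -60 mV, about 22 °C.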

[2] = target: Voltage-dependent L-type calcium channel subunit alpha-1D (Rattus norvegicus) (UniProt P27732); assay: Antagonist activity at rat Cav1.3 expressed in HEK293 cells assessed as inhibition of voltage pulse-induced calcium current at 200 nM by FLIPR calcium 4 assay; assay type: functional, cell-based; settings: in the assay text read “by whole-cell patch-clamp recording” for “by FLIPR calcium 4 assay”
Voltage-dependent L-type calcium channel subunit alpha-1D (Rattus norvegicus), sequence (P27732 whole entry, the tested form may be a part): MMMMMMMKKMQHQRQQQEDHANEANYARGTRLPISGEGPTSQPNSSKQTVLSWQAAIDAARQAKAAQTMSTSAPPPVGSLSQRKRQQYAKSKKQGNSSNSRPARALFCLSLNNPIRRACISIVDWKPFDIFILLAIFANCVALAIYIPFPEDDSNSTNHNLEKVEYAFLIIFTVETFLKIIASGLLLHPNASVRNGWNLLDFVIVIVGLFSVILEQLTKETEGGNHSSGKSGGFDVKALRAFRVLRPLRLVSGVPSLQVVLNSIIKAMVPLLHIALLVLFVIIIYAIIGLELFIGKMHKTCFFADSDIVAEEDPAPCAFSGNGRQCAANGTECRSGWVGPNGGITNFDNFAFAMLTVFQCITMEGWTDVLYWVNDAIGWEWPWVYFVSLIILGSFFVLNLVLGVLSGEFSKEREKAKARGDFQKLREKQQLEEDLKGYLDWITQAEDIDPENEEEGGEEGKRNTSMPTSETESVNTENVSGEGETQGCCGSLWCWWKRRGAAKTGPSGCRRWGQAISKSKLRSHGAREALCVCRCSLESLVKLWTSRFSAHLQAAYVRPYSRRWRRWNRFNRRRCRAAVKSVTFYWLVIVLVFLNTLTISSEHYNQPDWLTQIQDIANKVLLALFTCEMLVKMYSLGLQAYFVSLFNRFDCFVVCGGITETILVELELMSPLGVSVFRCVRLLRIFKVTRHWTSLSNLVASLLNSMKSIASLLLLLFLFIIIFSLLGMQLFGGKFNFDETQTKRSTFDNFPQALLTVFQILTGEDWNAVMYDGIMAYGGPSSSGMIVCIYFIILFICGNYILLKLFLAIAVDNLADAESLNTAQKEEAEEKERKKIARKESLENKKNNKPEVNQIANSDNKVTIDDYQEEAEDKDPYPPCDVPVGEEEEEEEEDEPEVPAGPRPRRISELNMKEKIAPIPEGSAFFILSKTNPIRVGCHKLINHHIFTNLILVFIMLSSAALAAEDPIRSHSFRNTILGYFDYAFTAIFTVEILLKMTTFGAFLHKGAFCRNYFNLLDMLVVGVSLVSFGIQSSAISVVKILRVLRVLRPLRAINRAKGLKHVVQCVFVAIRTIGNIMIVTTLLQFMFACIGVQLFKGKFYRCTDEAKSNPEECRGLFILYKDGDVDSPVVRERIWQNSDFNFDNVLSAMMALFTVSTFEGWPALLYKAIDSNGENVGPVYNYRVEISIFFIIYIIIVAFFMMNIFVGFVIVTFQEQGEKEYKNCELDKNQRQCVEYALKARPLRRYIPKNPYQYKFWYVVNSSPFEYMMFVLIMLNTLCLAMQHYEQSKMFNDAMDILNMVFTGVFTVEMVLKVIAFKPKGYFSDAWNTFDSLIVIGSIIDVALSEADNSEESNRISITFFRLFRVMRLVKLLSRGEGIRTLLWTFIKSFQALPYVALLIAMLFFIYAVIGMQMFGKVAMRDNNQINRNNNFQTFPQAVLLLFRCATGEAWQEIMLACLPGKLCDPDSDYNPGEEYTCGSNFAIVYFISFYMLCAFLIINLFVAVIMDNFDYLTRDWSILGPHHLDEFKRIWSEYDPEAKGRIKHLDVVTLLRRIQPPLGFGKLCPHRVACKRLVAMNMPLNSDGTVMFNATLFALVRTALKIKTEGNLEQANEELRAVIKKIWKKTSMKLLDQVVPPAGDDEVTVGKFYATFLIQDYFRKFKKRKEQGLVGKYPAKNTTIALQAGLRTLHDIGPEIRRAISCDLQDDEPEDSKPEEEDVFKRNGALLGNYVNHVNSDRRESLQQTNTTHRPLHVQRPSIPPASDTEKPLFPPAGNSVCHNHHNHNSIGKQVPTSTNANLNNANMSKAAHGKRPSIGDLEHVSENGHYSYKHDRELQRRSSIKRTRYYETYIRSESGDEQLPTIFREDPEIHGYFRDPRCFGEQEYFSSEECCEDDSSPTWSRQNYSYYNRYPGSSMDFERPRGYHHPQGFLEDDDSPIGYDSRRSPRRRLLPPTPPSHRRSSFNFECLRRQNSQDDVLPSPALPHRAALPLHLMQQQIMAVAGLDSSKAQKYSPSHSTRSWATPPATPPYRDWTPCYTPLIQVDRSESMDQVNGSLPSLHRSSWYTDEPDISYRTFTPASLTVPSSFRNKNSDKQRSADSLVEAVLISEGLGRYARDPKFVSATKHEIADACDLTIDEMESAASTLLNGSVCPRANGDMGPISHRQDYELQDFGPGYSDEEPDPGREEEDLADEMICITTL
Outline: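 Whole-cell patch clamp on tsA201 cells transiently cotransfected with rabbit Cav1.2 α1C or rat Cav1.3 α1D, Cavβ3 and Cavα2δ-1 (1:1:1) plus GFP. GFP cells were recorded after replating at 48 h. Bath (mM): 110 NaCl, 1 MgCl2, 10 BaCl2, 10 HEPES, 10 glucose, 20 CsCl, pH 7.4. Compound was diluted from DMSO stock and perfused. Pulses ran from -60 mV to +10 or 0 mV with tetrodotoxin at about 22 °C. Read-out was percent current inhibition.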

[3] = target: T1, Voltage-dependent L-type calcium channel subunit alpha-1C (Oryctolagus cuniculus, UniProt P15381); assay: Antagonist activity at rabbit Cav1.2 expressed in tsA201 cells assessed as inhibition of voltage pulse-induced calcium current at 200 nM by whole-cell patch-clamp recording
T1 sequence (P15381 whole entry): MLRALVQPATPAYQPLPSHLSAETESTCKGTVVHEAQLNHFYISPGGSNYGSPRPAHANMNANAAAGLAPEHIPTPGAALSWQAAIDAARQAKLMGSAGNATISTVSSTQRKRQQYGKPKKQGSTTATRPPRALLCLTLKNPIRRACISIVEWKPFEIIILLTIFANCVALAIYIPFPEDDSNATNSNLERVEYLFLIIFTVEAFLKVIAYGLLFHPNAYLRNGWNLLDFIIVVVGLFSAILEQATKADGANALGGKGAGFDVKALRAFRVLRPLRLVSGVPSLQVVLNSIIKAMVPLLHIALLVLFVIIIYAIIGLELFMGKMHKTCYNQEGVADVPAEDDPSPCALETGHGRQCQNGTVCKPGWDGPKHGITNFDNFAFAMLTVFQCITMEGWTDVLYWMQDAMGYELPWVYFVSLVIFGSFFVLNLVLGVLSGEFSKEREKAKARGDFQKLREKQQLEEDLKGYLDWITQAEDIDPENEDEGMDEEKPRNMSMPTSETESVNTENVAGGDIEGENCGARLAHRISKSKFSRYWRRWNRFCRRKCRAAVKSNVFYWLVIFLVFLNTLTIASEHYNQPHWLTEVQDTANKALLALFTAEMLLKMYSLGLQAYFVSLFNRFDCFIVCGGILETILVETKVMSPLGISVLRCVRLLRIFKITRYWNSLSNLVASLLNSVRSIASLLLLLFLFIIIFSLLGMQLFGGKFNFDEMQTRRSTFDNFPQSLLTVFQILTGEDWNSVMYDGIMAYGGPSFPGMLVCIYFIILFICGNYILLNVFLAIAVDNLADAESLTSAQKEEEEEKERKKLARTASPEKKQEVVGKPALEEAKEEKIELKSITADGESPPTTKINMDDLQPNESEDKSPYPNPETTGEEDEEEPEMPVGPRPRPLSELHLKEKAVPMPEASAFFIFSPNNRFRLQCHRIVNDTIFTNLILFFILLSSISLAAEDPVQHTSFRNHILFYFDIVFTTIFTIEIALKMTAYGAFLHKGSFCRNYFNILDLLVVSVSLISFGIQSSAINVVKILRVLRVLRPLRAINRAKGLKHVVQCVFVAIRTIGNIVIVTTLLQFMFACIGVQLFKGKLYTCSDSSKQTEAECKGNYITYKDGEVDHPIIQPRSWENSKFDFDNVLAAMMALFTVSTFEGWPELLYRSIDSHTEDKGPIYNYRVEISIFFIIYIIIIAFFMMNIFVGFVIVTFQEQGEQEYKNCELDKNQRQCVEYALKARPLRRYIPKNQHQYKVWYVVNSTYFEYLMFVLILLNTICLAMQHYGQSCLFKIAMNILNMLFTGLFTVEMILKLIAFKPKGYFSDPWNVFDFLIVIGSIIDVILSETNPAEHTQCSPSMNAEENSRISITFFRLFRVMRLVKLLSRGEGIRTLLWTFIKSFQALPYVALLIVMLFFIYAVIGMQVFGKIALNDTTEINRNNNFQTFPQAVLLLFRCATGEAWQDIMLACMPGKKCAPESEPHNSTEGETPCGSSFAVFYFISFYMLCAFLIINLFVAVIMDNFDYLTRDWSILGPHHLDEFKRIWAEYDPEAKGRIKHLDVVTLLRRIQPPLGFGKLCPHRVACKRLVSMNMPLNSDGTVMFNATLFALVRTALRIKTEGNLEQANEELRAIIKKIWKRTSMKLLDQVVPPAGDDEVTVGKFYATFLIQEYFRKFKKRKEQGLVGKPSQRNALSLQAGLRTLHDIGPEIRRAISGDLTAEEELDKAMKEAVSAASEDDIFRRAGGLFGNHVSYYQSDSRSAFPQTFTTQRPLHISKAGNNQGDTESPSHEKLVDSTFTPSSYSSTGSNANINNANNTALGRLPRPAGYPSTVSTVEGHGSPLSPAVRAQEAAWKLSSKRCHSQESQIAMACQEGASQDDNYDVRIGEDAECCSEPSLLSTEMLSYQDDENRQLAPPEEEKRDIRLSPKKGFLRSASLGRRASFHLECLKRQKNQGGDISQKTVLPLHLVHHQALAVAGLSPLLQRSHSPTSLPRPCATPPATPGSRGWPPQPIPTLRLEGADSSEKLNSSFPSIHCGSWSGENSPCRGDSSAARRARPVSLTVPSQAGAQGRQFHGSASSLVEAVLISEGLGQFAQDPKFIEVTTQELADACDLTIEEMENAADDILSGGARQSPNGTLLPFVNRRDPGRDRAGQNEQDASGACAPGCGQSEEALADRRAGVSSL

[4] = target: T1, Voltage-dependent L-type calcium channel subunit alpha-1C; assay: Antagonist activity at rabbit Cav1.2 expressed in HEK293 cells assessed as inhibition of voltage pulse-induced calcium current by FLIPR calcium 4 assay; assay type: functional, cell-based
Outline: (§1)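 HEK293 lines stably expressing Cavβ3 and Cavα2δ-1 plus Cav1.2 α1C (rabbit) or Cav1.3 α1D (rat) were selected with zeocin/hygromycin. Calcium signals were read by FLIPR with Calcium 4 dye. IC50 came from 11-point dose-response curves. Signal percentage error (SD/mean) was 6.4% for Cav1.2 and 4.1% for Cav1.3 cells.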

[5] = target: Voltage-dependent L-type calcium channel subunit alpha-1D (Rattus norvegicus, UniProt P27732); assay: Antagonist activity at rat Cav1.3 expressed in HEK293 cells assessed as inhibition of voltage pulse-induced calcium current by FLIPR calcium 4 assay; assay type: functional, cell-based; outline: as §1
Voltage-dependent L-type calcium channel subunit alpha-1D, sequence (P27732 whole entry): as the sequence (P27732 whole entry, the tested form may be a part) above

Row | Compound | inhibition [2] [%] | IC50 [5] [nM] | Selectivity ratio [1] | inhibition at 0.2 µM [3] [%] | IC50 [4] [nM]
1 | CCOC(=O)C1=C(C(F)(F)F)NC(C(F)(F)F)=C(C(=O)OCC)C1c1cccc(C(F)(F)F)c1 | 67 |  | 1.1 | 61 | 
2 | CCOC(=O)C1=C(C)NC(C)=C(C(=O)OCC)C1c1ccccc1-c1ccccc1 | 65 |  | 0.89 | 73 | 
3 | COC(=O)C1=C(C)NC(C)=C(C(=O)OCC(C)C)C1c1cccc([N+](=O)[O-])c1 (stereo not drawn) | 90 |  | 0.96 | 94 | 
4 | CCOC(=O)C1=C(C(F)(F)F)NC(C(F)(F)F)=C(C(=O)OCC)C1c1cccc([N+](=O)[O-])c1 | 38 |  | 1.11 | 34 | 
5 | CCOC(=O)C1=C(C)NC(C)=C(C(=O)OCC)C1c1cc(C(F)(F)F)cc(C(F)(F)F)c1 | 38 |  | 1 | 38 | 
6 | COC(=O)C1=C(C)NC(C)=C(C(=O)OC(C)C)C1c1cccc([N+](=O)[O-])c1 (stereo not drawn) | 89 |  | 0.93 | 96 | 
7 | COC(=O)C1=C(C)NC(C)=C(C(=O)OC(C)(C)C)C1c1cccc([N+](=O)[O-])c1 (stereo not drawn) [MEBUDIPINE] | 85 |  | 0.93 | 91 | 
8 | CCOC(=O)C1=C(C)NC(C)=C(C(=O)OCC)C1C1CCCCC1 | 21 |  | 0.81 | 26 | 
9 | CCCC1C(C(=O)OCC)=C(C)NC(C)=C1C(=O)OCC | 36 |  | 0.86 | 42 | 
10 | CC1=C(C(=O)OC(C)C)C(c2cccc([N+](=O)[O-])c2)C(C(=O)OC(C)C)=C(C)N1 | 66 |  | 0.86 | 77 | 
11 | COC(=O)C1=C(C)NC(C)=C(C(=O)OCCC(C)c2ccccc2)C1c1cccc([N+](=O)[O-])c1 (stereo not drawn) |  | 11 |  |  | 6
12 | CC1=C(C(=O)OCC(C)C)C(c2cccc([N+](=O)[O-])c2)C(C(=O)OCC(C)C)=C(C)N1 | 59 |  | 1.14 | 52 | 

The next lines start with results.

Row | inhibition [2] [%] | IC50 [5] [nM] | Compound | Selectivity ratio [1] | inhibition at 0.2 µM [3] [%] | IC50 [4] [nM]
13 | 32 |  | CCOC(=O)C1=C(C)NC(C)=C(C(=O)OCC)C1c1ccoc1 | 0.57 | 56 | 
14 | 95 |  | CCOC(=O)C1=C(C)NC(C)=C(C(=O)OCC)C1c1ccccc1I | 0.99 | 96 | 
15 | 57 |  | CCOC(=O)C1=C(C)N=C(C)/C(=C(/O)OCC)C1c1cccs1 (stereo not drawn) | 0.87 | 65 | 
16 | 89 |  | CCOC(=O)C1=C(C)NC(C)=C(C(=O)OCC)C1c1cc([N+](=O)[O-])ccc1Cl | 0.92 | 97 | 
17 | 88 |  | CCOC(=O)C1=C(C)NC(CC)=C(C(=O)OCC)C1c1cccc([N+](=O)[O-])c1 (stereo not drawn) | 0.95 | 93 | 
18 | 15 |  | CCOC(=O)C1=C(C)N=C(C)/C(=C(/O)OCC)C1c1ccncc1 (stereo not drawn) | 0.56 | 27 | 
19 | 72 |  | CCOC(=O)C1=C(C)NC(C)=C(C(=O)OCC)C1c1cc(Br)cc(Br)c1 | 0.98 | 74 | 
20 | 66 |  | CCOC(=O)C1=C(C)NC(C)=C(C(=O)OCC)C1c1ccc(Cl)c([N+](=O)[O-])c1 | 0.77 | 86 | 
21 | 50 |  | CCOC(=O)C1=C(C)NC(C)=C(C(=O)OCC)C1c1ccsc1 | 0.93 | 54 | 
22 | 12 |  | CCOC(=O)C1=C(C)NC(C)=C(C(=O)OCC)C1c1ccc2ccccc2c1 | 0.75 | 16 | 
23 | 57 |  | CCOC(=O)C1=C(C)NC(C)=C(C(=O)OCC)C1c1csc2ccccc12 | 0.7 | 80 | 
